Data: paper PMC5048114 (Iranian Journal of Basic Medical Sciences, 2016)
Converted amounts (≈) assume the structure as drawn.

How the values were obtained:
[1] = Ferric reducing antioxidant potential; conditions: 30 min incubation at 37 °C, absorbance 593 nm
Method in brief: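 FRAP reagent is 300 mM acetate buffer pH 3.6, 20 mM ferric chloride hexahydrate in water and 10 mM TPTZ in 40 mM HCl, combined 10:1:1 by volume (stock concentrations). Test compound at five concentrations (µg/ml) is added to the reagent in microplate wells, and absorbance is read after incubation. Run in triplicate.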

[2] = DPPH free radical scavenging assay; conditions: 0.3 mM DPPH, 30 min at 37 °C, absorbance 515 nm
Method in brief: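 Test compound at four concentrations (µg/ml) in microplate wells, mixed with ethanolic DPPH. Blank is solvent alone with DPPH. Absorbance decrease is read after incubation. Run in triplicate and reported as the mean of three values.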

[3] = system: glutamate-induced neurotoxicity; conditions: concentrations ranging from 0.1 to 10 µM; cited from earlier work

IC50 (DPPH radical scavenging activity) [2]	SMILES	FRAP [1]	attenuation of glutamate-induced neurotoxicity [3]
0.41 µg/mL (≈ 0.952 µM)	Cc1c(C)c2c(c(C)c1O)CC[C@@](C)(CCC[C@H](C)CCC[C@H](C)CCCC(C)C)O2 [α- tocopherol, α-tocopherol, reference compound]	1.99 mmol/g	
12 µg/mL (≈ 38.2 µM)	COc1cc(O)c2c(=O)c(OC)c(-c3ccc(O)cc3)oc2c1 [Jaranol, jaranol]	1.5 mmol/g	
0.53 µg/mL (≈ 0.849 µM)	C[C@@H]1O[C@@H](O[C@@H]2[C@@H](O)[C@H](OCCc3ccc(O)c(O)c3)O[C@H](CO)[C@H]2OC(=O)/C=C/c2ccc(O)c(O)c2)[C@H](O)[C@H](O)[C@H]1O [Verbascoside, verbascoside]	7.49 mmol/g	
0.042 µg/mL (≈ 0.0545 µM)	C[C@@H]1O[C@@H](OC[C@H]2O[C@@H](OCCc3ccc(O)c(O)c3)[C@H](O)[C@@H](O[C@@H]3O[C@@H](C)[C@H](O)[C@@H](O)[C@H]3O)[C@@H]2OC(=O)/C=C/c2ccc(O)c(O)c2)[C@H](O)[C@H](O)[C@H]1O [Poliumoside, poliumoside]	14.32 mmol/g	significantly attenuated glutamate-induced neurotoxicity
1.37 µg/mL (≈ 2.37 µM)	C[C@@H]1O[C@@H](OC[C@H]2O[C@@H](Oc3cc(O)c4c(=O)cc(-c5ccc(O)cc5)oc4c3)[C@H](O)[C@@H](O)[C@@H]2O)[C@H](O)[C@H](O)[C@H]1O [Isorhoifolin, isorhoifolin]	7.67 mmol/g	
